Results published in ChEMBL document CHEMBL4400509, “Conversion of Quinazoline Modulators from Inhibitors to Activators of β-Glucocerebrosidase” (J Med Chem, 2019).
Activity calls are given as the source filed them. The rule behind the calls is not given here.

What was measured:
[1] = molecular target: T1, Lysosomal acid glucosylceramidase (Homo sapiens, UniProt P04062); experiment: Activation of wild type recombinant human lysosomal beta-glucocerebrosidase using 4-methylumbelliferyl-beta-D-glucopyranoside as substrate preincubated for 5 mins followed by substrate addition and measured after 30 mins by fluorescence assay
T1 sequence (P04062 whole entry): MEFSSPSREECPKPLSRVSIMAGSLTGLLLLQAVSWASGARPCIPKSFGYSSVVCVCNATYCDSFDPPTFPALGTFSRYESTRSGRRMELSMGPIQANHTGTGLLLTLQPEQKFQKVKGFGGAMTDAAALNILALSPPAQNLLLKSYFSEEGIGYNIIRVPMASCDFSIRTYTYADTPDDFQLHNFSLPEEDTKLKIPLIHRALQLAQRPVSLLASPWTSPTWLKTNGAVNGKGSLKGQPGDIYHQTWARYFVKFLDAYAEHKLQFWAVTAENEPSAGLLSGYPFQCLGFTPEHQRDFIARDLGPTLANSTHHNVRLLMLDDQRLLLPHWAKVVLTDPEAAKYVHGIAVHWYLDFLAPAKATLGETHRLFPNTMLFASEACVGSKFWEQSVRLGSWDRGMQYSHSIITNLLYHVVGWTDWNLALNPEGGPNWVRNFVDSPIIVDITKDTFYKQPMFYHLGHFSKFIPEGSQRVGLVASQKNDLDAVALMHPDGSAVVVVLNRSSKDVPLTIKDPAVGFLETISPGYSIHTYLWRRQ
In short: (§1)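 Recombinant wild-type human GCase (velaglucerase alfa), 7.5 nM final, in 50 mM citric acid/176 mM K2HPO4/0.01% Tween-20, pH 5.9. Enzyme was preincubated 5 min at room temperature with compound (12-point series, 48 nM–100 μM final). 4MU-β-Glc (1.5 mM final) was added, and the reaction ran 30 min at 37 °C. It was stopped with 1 M NaOH/1 M glycine, pH 10, and read at ex 365/em 440 nm. Triplicate, mean.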

[2] = molecular target: T2, Lysosomal acid glucosylceramidase (Homo sapiens) (UniProt P04062); experiment: Activation of wild type recombinant human lysosomal beta-glucocerebrosidase at 0.048 to 100 uM using 4-methylumbelliferyl-beta-D-glucopyranoside as substrate preincubated for 5 mins followed by substrate addition and measured after 30 mins by fluorescence assay relative to control; in short: as §1
T2 sequence (whole entry): T1 sequence (P04062 whole entry)

Row | Structure (SMILES) | AC50 ([1]; read-out: AC50) | Emax [2] | AC50 [1]
1 | CN(CCOc1ccccc1)c1nc(-c2cncnc2)nc2ccccc12 | 0.89 µM | 634% | 
2 | CN(CCCc1ccccc1)c1nc(-c2cccnc2)nc2ccccc12 |  | 223% | 
3 | CN(C[C@@H]1COc2ccccc2O1)c1nc(-c2cccnc2)nc2ccccc12 | 2.37 µM | 296% | 
4 | c1ccc(OCCNc2nc(-c3cccnc3)nc3ccccc23)cc1 | 1.56 µM | 140% | 
5 | CN(Cc1ccc2c(c1)OCO2)c1nc(-c2cccnc2)nc2ccccc12 | 1.63 µM | 160% | 
6 | c1ccc(O[C@@H]2CCCN(c3nc(-c4cccnc4)nc4ccccc34)C2)cc1 | 3.65 µM | 302% | 
7 | CN(CCOc1ccccc1)c1nc(-c2cccs2)nc2ccccc12 |  | inactive | Not Active
8 | CN(CCOc1ccccc1)c1nc(-c2ccoc2)nc2ccccc12 | 1.68 µM | 145% | 
9 | CN(CCOCc1ccccc1)c1nc(-c2cccnc2)nc2ccccc12 | 16.9 µM | 394% | 
10 | CN(CCc1ccccc1)c1nc(-c2cccnc2)nc2ccccc12 | 1.39 µM | 126% | 
11 | c1cncc(-c2nc(N3CCCOCC3)c3ccccc3n2)c1 | 44.1 µM | 423% | 
12 | CN(CCOc1ccccc1)c1nc(-c2ccncc2)nc2ccccc12 | 2.89 µM | 690% | 
13 | CN(c1nc(-c2cccnc2)nc2ccccc12)C1CCCC1 | 6.36 µM | 149% | 
14 | CC(CN(C)c1nc(-c2cccnc2)nc2ccccc12)Oc1ccccc1 (stereo not given) | 8.97 µM | 390% | 
15 | CN(Cc1ccc2c(c1)OCCO2)c1nc(-c2cccnc2)nc2ccccc12 | 4.88 µM | 488% | 
16 | c1ccc(C2CCCN(c3nc(-c4cccnc4)nc4ccccc34)C2)cc1 (stereo not given) | 4.66 µM | 130% | 
17 | CN(c1nc(-c2cccnc2)nc2ccccc12)C1CCCCC1 | 2.36 µM | 137% | 
18 | CN(Cc1nc2ccccc2o1)c1nc(-c2cccnc2)nc2ccccc12 | 16.1 µM | 643% | 

Row | Structure (SMILES) | AC50 ([1]; read-out: AC50) | Emax [2] | AC50 [1]
19 | CN(CCOc1ccccc1)c1nc(-c2ccccc2)nc2ccccc12 |  | inactive | Not Active
20 | CCCN(CCOc1ccccc1)c1nc(-c2cccnc2)nc2ccccc12 | 3.18 µM | 132% | 
21 | c1ccc(O[C@H]2CCCN(c3nc(-c4cccnc4)nc4ccccc34)C2)cc1 | 4.75 µM | 237% | 
22 | CN(Cc1nc2ccccc2[nH]1)c1nc(-c2cccnc2)nc2ccccc12 | 7.92 µM | 197% | 
23 | CN(CCOc1ccccc1)c1nc(-c2ccccn2)nc2ccccc12 | > 50 µM |  | 
24 | CN(Cc1ccc2ccccc2c1)c1nc(-c2cccnc2)nc2ccccc12 | 3.8 µM | 155% | 
25 | c1ccc(CC2CCCCN2c2nc(-c3cccnc3)nc3ccccc23)cc1 (stereo not given) | 4.47 µM | 364% | 
26 | CN(CCOc1ccccc1)c1nc(-c2ccco2)nc2ccccc12 | 21.7 µM | 229% | 
27 | CN(CCCCc1ccccc1)c1nc(-c2cccnc2)nc2ccccc12 | 3.99 µM | 190% | 
28 | CC(COc1ccccc1)N(C)c1nc(-c2cccnc2)nc2ccccc12 (stereo not given) | 7.52 µM | 345% | 
29 | CN(Cc1nc2ccccc2s1)c1nc(-c2cccnc2)nc2ccccc12 | 6.9 µM | 517% | 
30 | CCN(CCOc1ccccc1)c1nc(-c2cccnc2)nc2ccccc12 | 5.38 µM | 478% | 
31 | c1ccc(OC2CCN(c3nc(-c4cccnc4)nc4ccccc34)C2)cc1 (stereo not given) | 1.17 µM | 276% | 
32 | CN1Cc2ccc(CN(C)c3nc(-c4cccnc4)nc4ccccc34)cc2C1 | 14.9 µM | 428% | 
33 | c1cncc(-c2nc(N3CCOc4ccccc4C3)c3ccccc3n2)c1 | 9.74 µM | 438% | 
34 | c1cncc(-c2nc(N3CCc4[nH]c5ccccc5c4C3)c3ccccc3n2)c1 |  | inactive | Not Active
35 | c1cncc(-c2nc(N3CCc4c([nH]c5ccccc45)C3)c3ccccc3n2)c1 | 4.27 µM | 175% | 
36 | c1ccc(CC2CCCN(c3nc(-c4cccnc4)nc4ccccc34)C2)cc1 (stereo not given) | 5.18 µM | 160% | 
